Laboratory results: ChEMBL document CHEMBL5329156, “Discovery and development of novel substituted monohydrazides as potent antifungal agents” (RSC Med Chem, 2023)

Experiments:
Candida duobushaemulonii [1] = assay: Antifungal activity against Candida duobushaemulonii AR Bank # 394 assessed as fungal growth inhibition by double dilution method; assay type: functional; conditions: Candidozyma duobushaemuli
Method in brief: (§1)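 Broth microdilution after CLSI M27-A3/M38-A2 with minor changes. Single colony grown overnight in YPD at 35 °C, 200 rpm. Compound final range 0.06-31.3 µg/mL; incubated 48 h at 35 °C.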

[Candida] auris [2] = Antifungal activity against Candida auris AR Bank # 385 assessed as fungal growth inhibition by double dilution method; assay type: functional; conditions: Candidozyma auris; method in brief: as §1
[Candida] haemuloni [3] = Antifungal activity against Candida haemulonii AR Bank # 395 assessed as fungal growth inhibition by double dilution method; assay type: functional; conditions: Candidozyma haemuli; method in brief: as §1
Candida duobushaemulonii [4] = assay: Antifungal activity against Candida duobushaemulonii AR Bank # 392 assessed as fungal growth inhibition by double dilution method; assay type: functional; conditions: Candidozyma duobushaemuli; method in brief: as §1
Candida albicans [5] = assay: Antifungal activity against itraconazole/fluconazole resistant Candida albicans ATCC 90819 assessed as fungal growth inhibition by double dilution method; assay type: functional
Method in brief: (§2)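 Broth microdilution after CLSI M27-A3/M38-A2 with minor modifications. A single colony was grown overnight in YPD at 35 °C with shaking at 200 rpm. Cells were mixed 1:1 with compound (final 0.06-31.3 µg/mL, from DMSO stocks) and incubated 48 h at 35 °C.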

HEK293 = assay: Cytotoxicity against human HEK-293 cells assessed as reduction in cell viability at 31.3 microg/ml; assay type: toxicity, cell-based; conditions: dose 31.3 µg/ml
Method in brief: (§3)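 Cells in DMEM with 10% FBS and 1% Pen/Strep, seeded at 10,000 cells/well and held overnight at 37 °C, 5% CO2. Compounds added at final 31.3-0.12 µg/mL (0.05% DMSO vehicle) for 24 h. Resazurin then added for 6 h; fluorescence read at ex 560/em 590. Triton X-100 1% as positive control; values normalized to vehicle. Run in quadruplicate.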

Candida albicans [6] = assay: Antifungal activity against Candida albicans ATCC 64124 assessed as fungal growth inhibition by double dilution method; assay type: functional; method in brief: as §2
Nakaseomyces glabratus [7] = assay: Antifungal activity against Candida glabrata ATCC 22019 assessed as fungal growth inhibition by double dilution method; assay type: functional; method in brief: as §1
[Candida] haemuloni [8] = Antifungal activity against Candida haemulonii AR Bank # 393 assessed as fungal growth inhibition by double dilution method; assay type: functional; conditions: Candidozyma haemuli; method in brief: as §1
Pichia kudriavzevii [9] = assay: Antifungal activity against Pichia kudriavzevii ATCC 6258 assessed as fungal growth inhibition by double dilution method; assay type: functional; method in brief: as §1
Cryptococcus neoformans = assay: Antifungal activity against Cryptococcus neoformans ATCC MYA-895 assessed as fungal growth inhibition by double dilution method; assay type: functional; method in brief: as §1
Aspergillus fumigatus [10] = assay: Antifungal activity against Aspergillus fumigatus NRRL 163 assessed as fungal growth inhibition by double dilution method; assay type: functional
Kodamaea ohmeri = assay: Antifungal activity against Kodamaea ohmeri AR Bank # 396 assessed as fungal growth inhibition by double dilution method; assay type: functional; method in brief: as §1
Nakaseomyces glabratus [11] = assay: Antifungal activity against Candida glabrata ATCC 2001 assessed as fungal growth inhibition by double dilution method; assay type: functional; method in brief: as §1
Clavispora lusitaniae = assay: Antifungal activity against Clavispora lusitaniae AR Bank # 398 assessed as fungal growth inhibition by double dilution method; assay type: functional; method in brief: as §1
[Candida] auris [12] = Antifungal activity against Candida auris AR Bank # 387 assessed as fungal growth inhibition by double dilution method; assay type: functional; conditions: Candidozyma auris; method in brief: as §1
[Candida] auris [13] = Antifungal activity against Candida auris AR Bank # 389 assessed as fungal growth inhibition by double dilution method; assay type: functional; conditions: Candidozyma auris; method in brief: as §1
Aspergillus terreus = assay: Antifungal activity against Aspergillus terreus ATCC MYA-3633 assessed as fungal growth inhibition by double dilution method; assay type: functional
Candida albicans [14] = assay: Antifungal activity against itraconazole/fluconazole resistant Candida albicans ATCC MYA-1003 assessed as fungal growth inhibition by double dilution method; assay type: functional; method in brief: as §2
Candida duobushaemulonii [15] = assay: Antifungal activity against Candida duobushaemulonii AR Bank # 391 assessed as fungal growth inhibition by double dilution method; assay type: functional; conditions: Candidozyma duobushaemuli; method in brief: as §1
[Candida] auris [16] = Antifungal activity against Candida auris AR Bank # 388 assessed as fungal growth inhibition by double dilution method; assay type: functional; conditions: Candidozyma auris; method in brief: as §1
[Candida] auris [17] = Antifungal activity against Candida auris AR Bank # 381 assessed as fungal growth inhibition by double dilution method; assay type: functional; conditions: Candidozyma auris; method in brief: as §1
[Candida] auris [18] = Antifungal activity against Candida auris AR Bank # 0384 assessed as fungal growth inhibition by double dilution method; assay type: functional; conditions: Candidozyma auris; method in brief: as §1
[Candida] auris [19] = Antifungal activity against Candida auris AR Bank # 382 assessed as fungal growth inhibition by double dilution method; assay type: functional; conditions: Candidozyma auris; method in brief: as §1
Saccharomyces cerevisiae [20] = assay: Antifungal activity against Saccharomyces cerevisiae AR Bank # 400 assessed as fungal growth inhibition by double dilution method; assay type: functional; method in brief: as §1
Aspergillus nidulans = assay: Antifungal activity against Aspergillus nidulans ATCC 38163 assessed as fungal growth inhibition by double dilution method; assay type: functional
Saccharomyces cerevisiae [21] = assay: Antifungal activity against Saccharomyces cerevisiae AR Bank # 399 assessed as fungal growth inhibition by double dilution method; assay type: functional; method in brief: as §1
[Candida] auris [22] = Antifungal activity against Candida auris AR Bank # 386 assessed as fungal growth inhibition by double dilution method; assay type: functional; conditions: Candidozyma auris; method in brief: as §1
[Candida] auris [23] = Antifungal activity against Candida auris AR Bank # 390 assessed as fungal growth inhibition by double dilution method; assay type: functional; conditions: Candidozyma auris; method in brief: as §1
Candida albicans [24] = assay: Antifungal activity against itraconazole/fluconazole susceptible Candida albicans ATCC MYA-2876 assessed as fungal growth inhibition by double dilution method; assay type: functional; method in brief: as §2
HepG2 = assay: Cytotoxicity against human HepG2 cells assessed as reduction in cell viability upto 31.3 microg/ml; assay type: toxicity, cell-based; conditions: dose < 31.3 µg/ml; method in brief: as §3
Aspergillus fumigatus [25] = assay: Antifungal activity against Aspergillus fumigatus NRRL 6113 assessed as fungal growth inhibition by double dilution method; assay type: functional
Pichia kudriavzevii [26] = assay: Antifungal activity against Pichia kudriavzevii AR Bank # 397 assessed as fungal growth inhibition by double dilution method; assay type: functional; method in brief: as §1
[Candida] auris [27] = Antifungal activity against Candida auris AR Bank # 384 assessed as fungal growth inhibition by double dilution method; assay type: functional; conditions: Candidozyma auris; method in brief: as §1
Candida albicans [28] = assay: Antifungal activity against Candida albicans ATCC 10231 assessed as fungal growth inhibition by double dilution method; assay type: functional; method in brief: as §1
Aspergillus flavus = assay: Antifungal activity against Aspergillus flavus ATCC MYA-3631 assessed as fungal growth inhibition by double dilution method; assay type: functional
[Candida] auris [29] = Antifungal activity against Candida auris AR Bank # 383 assessed as fungal growth inhibition by double dilution method; assay type: functional; conditions: Candidozyma auris; method in brief: as §1
Candida albicans [30] = assay: Antifungal activity against itraconazole/fluconazole resistant Candida albicans ATCC MYA-1237 assessed as fungal growth inhibition by double dilution method; assay type: functional; method in brief: as §2
[Candida] auris [31] = Antifungal activity against Candida auris AR Bank # 0390 assessed as fungal growth inhibition by double dilution method; assay type: functional; conditions: Candidozyma auris; method in brief: as §1
Aspergillus fumigatus [32] = assay: Antifungal activity against Aspergillus fumigatus NRRL 5109 assessed as fungal growth inhibition by double dilution method; assay type: functional
Candida albicans [33] = assay: Antifungal activity against itraconazole/fluconazole susceptible Candida albicans ATCC MYA-2310 assessed as fungal growth inhibition by double dilution method; assay type: functional; method in brief: as §2
J774.A1 = assay: Cytotoxicity against J774A.1 cells assessed as reduction in cell viability at 31.3 microg/ml; assay type: toxicity, cell-based; conditions: mouse, dose 31.3 µg/ml; method in brief: as §3

O=C(NNc1ccc(F)cc1F)c1cnccn1
7.8 µg/mL: MIC (Candida duobushaemulonii [1]) | MIC (Saccharomyces cerevisiae [21]) | MIC (Aspergillus flavus)
> 31.3 µg/mL: MIC (Aspergillus fumigatus [10]) | MIC (Aspergillus fumigatus [25]) | MIC (Aspergillus fumigatus [32])
0.24 µg/mL: MIC (Candida duobushaemulonii [4]) | MIC ([Candida] haemuloni [8]) | MIC (Pichia kudriavzevii [9]) | MIC (Cryptococcus neoformans) | MIC (Candida albicans [28])
3.9 µg/mL: MIC (Nakaseomyces glabratus [7]) | MIC (Clavispora lusitaniae) | MIC ([Candida] auris [17]) | MIC ([Candida] auris [18]) | MIC ([Candida] auris [27]) | MIC (Candida albicans [33])
1.95 µg/mL: MIC ([Candida] haemuloni [3]) | MIC ([Candida] auris [19]) | MIC (Saccharomyces cerevisiae [20]) | MIC (Pichia kudriavzevii [26])
0.49 µg/mL: MIC ([Candida] auris [12]) | MIC ([Candida] auris [13]) | MIC (Candida albicans [14]) | MIC (Candida duobushaemulonii [15]) | MIC ([Candida] auris [16]) | MIC (Aspergillus nidulans) | MIC ([Candida] auris [22]) | MIC (Candida albicans [30])
0.98 µg/mL: MIC ([Candida] auris [2]) | MIC (Candida albicans [5]) | MIC (Candida albicans [6]) | MIC (Kodamaea ohmeri) | MIC (Nakaseomyces glabratus [11]) | MIC (Aspergillus terreus) | MIC ([Candida] auris [23]) | MIC (Candida albicans [24]) | MIC ([Candida] auris [29]) | MIC ([Candida] auris [31])
Non-Toxic: Activity (HEK293) | Activity (HepG2) | Activity (J774.A1)
